ChEMBL document CHEMBL5247578, “Effective synthesis of benzimidazoles-imidazo[1,2-a]pyrazine conjugates: A comparative study of mono-and bis-benzimidazoles for antitumor activity” (Eur J Med Chem, 2019)

Experiments:
[1] = test system: U-251; experiment: Antiproliferative activity against human U-251 cells assessed as cell growth inhibition at 10 uM incubated for 48 hrs by sulforhodamine B assay relative to control; assay type: functional
Summary of the method: (§1)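 NCI-60 single-dose screen at 10^-5 M. Cells grown in RPMI 1640 with 5% FBS and 2 mM L-glutamine, plated at 5,000–40,000 cells/well, and preincubated 24 h. Drug (DMSO stock) added and incubated 48 h at 37 °C, 5% CO2. Adherent cells fixed with cold TCA, stained with 0.4% SRB in 1% acetic acid, dye solubilized in 10 mM trizma base, A515 read. Percent growth taken against time-zero and untreated control.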

[2] = test system: MDA-MB-468; experiment: Antiproliferative activity against human MDA-MB-468 cells assessed as cell growth inhibition at 10 uM incubated for 48 hrs by sulforhodamine B assay relative to control; assay type: functional; summary of the method: as §1
[3] = test system: SF-295; experiment: Antiproliferative activity against human SF-295 cells assessed as cell growth inhibition at 10 uM incubated for 48 hrs by sulforhodamine B assay relative to control; assay type: functional; summary of the method: as §1
[4] = test system: M14; experiment: Antiproliferative activity against human M14 cells assessed as cell growth inhibition at 10 uM incubated for 48 hrs by sulforhodamine B assay relative to control; assay type: functional; summary of the method: as §1
[5] = test system: OVCAR-8; experiment: Antiproliferative activity against human OVCAR-8 cells assessed as cell growth inhibition at 10 uM incubated for 48 hrs by sulforhodamine B assay relative to control; assay type: functional; summary of the method: as §1
[6] = test system: SNB-19; experiment: Antiproliferative activity against human SNB-19 cells assessed as cell growth inhibition at 10 uM incubated for 48 hrs by sulforhodamine B assay relative to control; assay type: functional; summary of the method: as §1
[7] = test system: UO-31; experiment: Antiproliferative activity against human UO-31 cells assessed as cell growth inhibition at 10 uM incubated for 48 hrs by sulforhodamine B assay relative to control; assay type: functional; summary of the method: as §1
[8] = n-Octanol/phosphate buffer partition coefficient, logP of the compound at pH 7.4 incubated for 85 mins by shake-flask method; assay type: physicochemical
Summary of the method: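 Octanol–water partition by shake-flask: n-octanol with 0.15 M phosphate buffer pH 7.4 at 10:1 volumes. Buffer-phase absorbance read before mixing, then shaken 50 min and centrifuged at 2500 rpm for 35 min. Buffer absorbance read again; P = (Ai−Af)/Af × Vw/Vo.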

[9] = test system: HCT-15; experiment: Antiproliferative activity against human HCT-15 cells assessed as cell growth inhibition at 10 uM incubated for 48 hrs by sulforhodamine B assay relative to control; assay type: functional
Summary of the method: (§2)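 NCI-60 one-dose prescreen at 10^-5 M. Cells grown in RPMI 1640 with 5% FBS and 2 mM glutamine, preincubated 24 h, then exposed 48 h at 37 °C. Adherent lines TCA-fixed, SRB-stained, A515 read. Growth percent relative to time-zero and control; negative values mean cell kill.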

[10] = test system: HT-29; experiment: Antiproliferative activity against human HT-29 cells assessed as cell growth inhibition at 10 uM incubated for 48 hrs by sulforhodamine B assay relative to control; assay type: functional; summary of the method: as §1
[11] = test system: MCF7; experiment: Antiproliferative activity against human MCF7 cells assessed as cell growth inhibition at 10 uM incubated for 48 hrs by sulforhodamine B assay relative to control; assay type: functional; summary of the method: as §1
[12] = test system: SR; experiment: Antiproliferative activity against human SR cells assessed as cell growth inhibition at 10 uM incubated for 48 hrs by sulforhodamine B assay relative to control; assay type: functional; summary of the method: as §1
[13] = test system: SF-268; experiment: Antiproliferative activity against human SF-268 cells assessed as cell growth inhibition at 10 uM incubated for 48 hrs by sulforhodamine B assay relative to control; assay type: functional; summary of the method: as §1
[14] = test system: ACHN; experiment: Antiproliferative activity against human ACHN cells assessed as cell growth inhibition at 10 uM incubated for 48 hrs by sulforhodamine B assay relative to control; assay type: functional
Summary of the method: (§3)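 Single-dose NCI-60 prescreen at 10^-5 M. Cells in RPMI 1640 with 5% FBS and 2 mM L-glutamine, seeded 5,000–40,000 cells/well with 24 h preincubation, then drug exposure for 48 h at 37 °C under 5% CO2. Growth read by SRB staining of TCA-fixed cells at 515 nm against time-zero and untreated controls. Negative growth values denote cell kill.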

[15] = test system: NCI/ADR-RES; experiment: Antiproliferative activity against human NCI/ADR-RES cells assessed as cell growth inhibition at 10 uM incubated for 48 hrs by sulforhodamine B assay relative to control; assay type: functional; summary of the method: as §1
[16] = test system: RXF 393; experiment: Antiproliferative activity against human RXF 393 cells assessed as cell growth inhibition at 10 uM incubated for 48 hrs by sulforhodamine B assay relative to control; assay type: functional; summary of the method: as §1
[17] = test system: MOLT-4; experiment: Antiproliferative activity against human MOLT-4 cells assessed as cell growth inhibition at 10 uM incubated for 48 hrs by sulforhodamine B assay relative to control; assay type: functional; summary of the method: as §1
[18] = test system: NCI-H322M; experiment: Antiproliferative activity against human NCI-H322M cells assessed as cell growth inhibition at 10 uM incubated for 48 hrs by sulforhodamine B assay relative to control; assay type: functional; summary of the method: as §1
[19] = test system: 786-0; experiment: Antiproliferative activity against human 786-0 cells assessed as cell growth inhibition at 10 uM incubated for 48 hrs by sulforhodamine B assay relative to control; assay type: functional; summary of the method: as §3
[20] = test system: SK-MEL-2; experiment: Antiproliferative activity against human SK-MEL-2 cells assessed as cell growth inhibition at 10 uM incubated for 48 hrs by sulforhodamine B assay relative to control; assay type: functional; summary of the method: as §1
[21] = test system: MDA-MB-231; experiment: Antiproliferative activity against human MDA-MB-231 cells assessed as cell growth inhibition at 10 uM incubated for 48 hrs by sulforhodamine B assay relative to control; assay type: functional; summary of the method: as §1
[22] = test system: HL-60; experiment: Antiproliferative activity against human HL-60 cells assessed as cell growth inhibition at 10 uM incubated for 48 hrs by sulforhodamine B assay relative to control; assay type: functional; summary of the method: as §2
[23] = test system: OVCAR-3; experiment: Antiproliferative activity against human OVCAR-3 cells assessed as cell growth inhibition at 10 uM incubated for 48 hrs by sulforhodamine B assay relative to control; assay type: functional; summary of the method: as §1
[24] = test system: LOX IMVI; experiment: Antiproliferative activity against human LOX IMVI cells assessed as cell growth inhibition at 10 uM incubated for 48 hrs by sulforhodamine B assay relative to control; assay type: functional; summary of the method: as §1
[25] = test system: MDA-MB-435; experiment: Antiproliferative activity against human MDA-MB-435 cells assessed as cell growth inhibition at 10 uM incubated for 48 hrs by sulforhodamine B assay relative to control; assay type: functional; summary of the method: as §1
[26] = test system: EKVX; experiment: Antiproliferative activity against human EKVX cells assessed as cell growth inhibition at 10 uM incubated for 48 hrs by sulforhodamine B assay relative to control; assay type: functional; summary of the method: as §2
[27] = test system: BT-549; experiment: Antiproliferative activity against human BT-549 cells assessed as cell growth inhibition at 10 uM incubated for 48 hrs by sulforhodamine B assay relative to control; assay type: functional; summary of the method: as §3
[28] = test system: HCT-116; experiment: Antiproliferative activity against human HCT-116 cells assessed as cell growth inhibition at 10 uM incubated for 48 hrs by sulforhodamine B assay relative to control; assay type: functional; summary of the method: as §2
[29] = test system: SF-539; experiment: Antiproliferative activity against human SF-539 cells assessed as cell growth inhibition at 10 uM incubated for 48 hrs by sulforhodamine B assay relative to control; assay type: functional; summary of the method: as §1
[30] = test system: DU-145; experiment: Antiproliferative activity against human DU-145 cells assessed as cell growth inhibition at 10 uM incubated for 48 hrs by sulforhodamine B assay relative to control; assay type: functional; summary of the method: as §2
[31] = test system: A498; experiment: Antiproliferative activity against human A498 cells assessed as cell growth inhibition at 10 uM incubated for 48 hrs by sulforhodamine B assay relative to control; assay type: functional; summary of the method: as §3

| Compound | inhibition at 10 µM [1] | inhibition at 10 µM [3] | inhibition at 10 µM [4] | inhibition at 10 µM [5] | inhibition at 10 µM [6] | inhibition at 10 µM [7] | logD at 1.417 h [8] | inhibition at 10 µM [9] | inhibition at 10 µM [10] | inhibition at 10 µM [11] | inhibition at 10 µM [12] | inhibition at 10 µM [13] | inhibition at 10 µM [14] | inhibition at 10 µM [15] | inhibition at 10 µM [16] | inhibition at 10 µM [17] | inhibition at 10 µM [18] | inhibition at 10 µM [19] | inhibition at 10 µM [20] | inhibition at 10 µM [21] | other results |
| --- | --- | --- | --- | --- | --- | --- | --- | --- | --- | --- | --- | --- | --- | --- | --- | --- | --- | --- | --- | --- | --- |
| CCc1ccc(-c2cn3ccnc3c(-c3ccc4ncn(Cc5ccccc5)c4c3)n2)cc1 | 46.1% | 51.2% | 36.4% | 30.8% | 20.9% | 57.9% | 1.96 | 74.7% | 68.8% | 58% | 49.9% | 30.5% | 44.7% | 41.2% | 30.7% | 54.2% | 0.89% | 38.1% | 14.8% | 43.2% | inhibition at 10 µM [2]: 17.2%; inhibition at 10 µM [22]: 39.6%; inhibition at 10 µM [23]: 31.2%; inhibition at 10 µM [24]: 50.1%; inhibition at 10 µM [25]: 50.9%; inhibition at 10 µM [26]: 39.7%; inhibition at 10 µM [27]: 15.9%; inhibition at 10 µM [28]: 61.2%; inhibition at 10 µM [29]: 21.2%; inhibition at 10 µM [30]: 19.1% |
| c1ccc(-c2cn3ccnc3c(-c3ccc4ncn(C5CCCCC5)c4c3)n2)cc1 | 37.3% | 39.8% | 38.2% | 63.9% | 22.9% | 55.1% | 1.74 | 51.6% | 48.3% | 38% | 59.8% | 21.7% | 35.9% | 50.5% | 45% | 67.7% | 5.25% | 36.8% | 16.5% | 41.5% | inhibition at 10 µM [2]: 54.4%; inhibition at 10 µM [31]: 26.1%; inhibition at 10 µM [22]: 67.1%; inhibition at 10 µM [23]: 41.8%; inhibition at 10 µM [24]: 39.6%; inhibition at 10 µM [25]: 28.7%; inhibition at 10 µM [26]: 24.2%; inhibition at 10 µM [27]: 57.1%; inhibition at 10 µM [28]: 59.5%; inhibition at 10 µM [29]: 27.8%; inhibition at 10 µM [30]: 29.3% |
| O=Cc1ccc(-c2cn3ccnc3c(-c3ccc4ncn(C5CCCCC5)c4c3)n2)cc1 | 32% | 23.1% | 23% | 44% | 14.4% | 82.2% | 1.5 | 49.1% | 17.5% | 47.8% | 47.5% | 27.1% | 11.6% | 37.4% | 25% | 58.7% | 11.2% | 46.7% | 27.8% | 51.2% | inhibition at 10 µM [31]: 11.2%; inhibition at 10 µM [22]: 16.5%; inhibition at 10 µM [23]: 23.7%; inhibition at 10 µM [24]: 46.9%; inhibition at 10 µM [25]: 13%; inhibition at 10 µM [26]: 20.9%; inhibition at 10 µM [27]: 33.8%; inhibition at 10 µM [28]: 92.6%; inhibition at 10 µM [29]: 31.5%; inhibition at 10 µM [30]: 24.3% |
| O=Cc1ccc(-c2cn3ccnc3c(-c3ccc4ncn(Cc5ccccc5)c4c3)n2)cc1 | 32% | 23.1% | 23% | 44% | 14.4% | 82.2% | 1.88 | 49.1% | 17.5% | 47.8% | 47.5% | 27.1% | 11.6% | 37.4% | 25% | 58.7% | 11.2% | 46.7% | 27.8% | 51.2% | inhibition at 10 µM [31]: 11.2%; inhibition at 10 µM [22]: 16.5%; inhibition at 10 µM [23]: 23.7%; inhibition at 10 µM [24]: 46.9%; inhibition at 10 µM [25]: 13%; inhibition at 10 µM [26]: 20.9%; inhibition at 10 µM [27]: 33.8%; inhibition at 10 µM [28]: 92.6%; inhibition at 10 µM [29]: 31.5%; inhibition at 10 µM [30]: 24.3% |
